# ChEMBL document CHEMBL2057095, “Discovery and SAR of orally efficacious tetrahydropyridopyridazinone PARP inhibitors for the treatment of cancer” (Bioorg Med Chem, 2012)
# Assays:
# [1] = AUC (0 to 3 hrs) in mouse at 10 mg/kg, po; assay type: ADME, organism-based; design: time < 3 hr, dose 10 mg/kg, route oral; settings: plasma
# How it was run: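 Screening mouse PK: single oral dose of 10 mg/kg; plasma concentrations determined up to 3 h.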
# Mus musculus [2] = assay: Toxicity in C57BL/6 mouse bearing B16F10 tumor assessed as body weight loss at 60 mg/kg/day, po administered BID from day 5 to day 10 post-tumor implantation co-administered with temozolomide relative to vehicle-treated control; settings: in vivo
# [3] = Half life in mouse at 3 mg/kg, iv; assay type: ADME, organism-based; design: dose 3 mg/kg, route intravenous; settings: in vivo
# How it was run: (§1)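 Standard mouse PK: oral dose of 10 mg/kg and intravenous dose of 3 mg/kg; plasma concentrations determined up to 8 h.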
# Mus musculus [4] = assay: Toxicity in C57BL/6 mouse bearing B16F10 tumor assessed as mortality at 10 to 30 mg/kg/day, po administered BID from day 5 to day 10 post-tumor implantation co-administered with temozolomide; assay type: organism-based; design: route oral; settings: in vivo
# Mus musculus [5] = assay: (§2) AUC (0 to 8 hrs) in mouse at 10 mg/kg, po; assay type: ADME, organism-based, Plasma; design: time < 8 hr, dose 10 mg/kg, route oral; settings: in vivo, 8 h; how it was run: as §1
# [6] = Volume of distribution at steady state in mouse at 10 mg/kg, po and 3 mg/kg, iv; assay type: ADME, organism-based; settings: in vivo, read-out: Vdss; how it was run: as §1
# Mus musculus [7] = assay: (§3) Clearance in mouse at 10 mg/kg, po and 3 mg/kg, iv; assay type: ADME, organism-based; settings: in vivo; how it was run: as §1
# [8] = Cmax in mouse at 10 mg/kg, po; assay type: ADME, organism-based; design: dose 10 mg/kg, route oral; settings: in vivo; how it was run: as §1
# Mus musculus [9] = assay: Toxicity in C57BL/6 mouse bearing B16F10 tumor assessed as body weight loss at 30 mg/kg/day, po administered BID from day 5 to day 10 post-tumor implantation co-administered with temozolomide relative to vehicle-treated control; assay type: organism-based; design: route oral; settings: in vivo
# How it was run: (§4)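 Syngeneic B16F10 melanoma: 6 × 10⁴ cells in 50% matrigel injected s.c. into the flank of female C57BL/6 mice, 6–8 weeks old, 20 g. PARP inhibitor given orally on days 5–10 at 10, 30 or 60 mg/kg/day, bid. TMZ given orally at 50 mg/kg/day, qd, days 5–10. Tumor growth and body weight followed to day 21.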
# B16-F10 [10] = assay: Potentiation of temozolomide-induced antitumor activity against mouse B16F10 cells xenografted in po dosed C57BL/6 mouse assessed as tumor growth inhibition administered BID from day 5 to day 10 post-tumor implantation; assay type: functional, organism-based; how it was run: as §4
# Mus musculus [11] = assay: (§5) Oral bioavailability in mouse at 10 mg/kg; assay type: ADME, organism-based; settings: in vivo; how it was run: as §1
# [12] = as §2; assay type: ADME, organism-based, Plasma; design: time < 8 hr, dose 10 mg/kg, route oral; settings: plasma; how it was run: as §1
# [13] = as §3; assay type: ADME, organism-based; settings: in vivo; how it was run: as §1
# [14] = as §5; assay type: ADME, organism-based; settings: in vivo; how it was run: as §1
# Mus musculus [15] = assay: Antitumor activity against B16F10 tumor xenografted in C57BL/6 mouse assessed as tumor growth inhibition at 50 mg/kg/day, po administered QD from day 5 to day 10 post-tumor implantation; assay type: organism-based; design: route oral; settings: C57BL/6, B16-F10, po, read-out: GI; how it was run: as §4
# Mus musculus [16] = assay: Toxicity in C57BL/6 mouse bearing B16F10 tumor assessed as body weight loss at 50 mg/kg/day, po administered QD from day 5 to day 9 post-tumor implantation relative to vehicle-treated control; assay type: organism-based; design: route oral; settings: in vivo
# How it was run: (§6)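 Syngeneic B16F10 model: 6 × 10⁴ cells with 50% matrigel implanted s.c. into the flank of female C57BL/6 mice (6–8 weeks, 20 g). […] TMZ given orally at 50 mg/kg/day once daily over the same days. Tumor growth and body weight monitored.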
# Mus musculus [17] = assay: Toxicity in C57BL/6 mouse bearing B16F10 tumor assessed as body weight loss at 50 mg/kg/day, po administered QD from day 5 to day 10 post-tumor implantation relative to vehicle-treated control; assay type: organism-based; design: route oral; settings: in vivo; how it was run: as §4
# B16-F10 [18] = assay: Potentiation of TMZ antitumor activity against mouse B16F10 cells xenografted in po dosed C57BL/6 mouse assessed as increase in tumor growth inhibition administered BID from day 5 to day 9 post-tumor implantation; assay type: functional, organism-based; how it was run: as §6
# Mus musculus [19] = assay: (§7) Toxicity in C57BL/6 mouse bearing B16F10 tumor assessed as body weight loss at […], po administered BID from day 5 to day 9 post-tumor implantation co-administered with temozolomide relative to vehicle-treated control; assay type: organism-based; design: route oral; settings: in vivo
# Mus musculus [20] = assay: as §7; assay type: organism-based; design: route oral; settings: in vivo; remark: listed apart in the source
# Mus musculus [21] = assay: Toxicity in C57BL/6 mouse bearing B16F10 tumor assessed as body weight loss at 5 mg/kg/day, po administered BID from day 5 to day 9 post-tumor implantation co-administered with temozolomide relative to vehicle-treated control; assay type: organism-based; design: route oral; settings: in vivo; how it was run: as §6
SMILES,AUC(0-t) at 3 h [1] [ng·h/mL],half-life [3] [min],AUC (Mus musculus [5]) [ng·h/mL],Vd [6] [L/kg],CL (Mus musculus [7]) [mL/min/kg],Cmax [8] [ng/mL],F (Mus musculus [11]) [%],also measured
O=C(c1cc(Cc2n[nH]c(=O)c3c2NCCC3)ccc1F)N1CCN(c2ccccc2)CC1,2900,,,,,,,
O=C(c1cc(Cc2n[nH]c(=O)c3c2NCCC3)ccc1F)N1CCN(C(=O)C(F)(F)F)CC1,70,,,,,,,
CC(=O)N1CCN(C(=O)c2cc(Cc3n[nH]c(=O)c4c3NCCC4)ccc2F)CC1,70,,,,,,,
O=C1CCCN1c1cc(Cc2n[nH]c(=O)c3c2NCCC3)ccc1F,,29.4,3110,5.25,124,1500,106,Activity (Mus musculus [2]): 12%; Activity (Mus musculus [4]): Non-toxic; Activity (Mus musculus [9]): 3%; Activity (B16-F10 [10]): Dose-dependent effect
O=C(c1cc(Cc2n[nH]c(=O)c3c2NCCC3)ccc1F)N1CCN(c2ncccn2)CC1,2900,232,,4.99,,5600,,AUC(0-t) at 8 h [12]: 9060 ng·h/mL; clearance [13]: 14.8 mL/min/kg; bioavailability [14]: 36%
O=C(c1cc(Cc2n[nH]c(=O)c3c2CCCC3)ccc1F)N1CCN(c2ccccn2)CC1,,66,2700,9.48,98.7,1090,74,
O=C1CCCC(=O)N1c1cc(Cc2n[nH]c(=O)c3c2NCCC3)ccc1F,70,,,,,,,
Cn1nnc2c(C(N)=O)ncn2c1=O [TEMOZOLOMIDE],,,,,,,,inhibition at 50 mg/kg (Mus musculus [15]): 30%; Activity (Mus musculus [16]): 2%; Activity (Mus musculus [17]): 1%
O=C1CCCN1c1cc(Cc2n[nH]c(=O)c3c2CCCC3)ccc1F,,16.8,330,4.78,195.3,140,13,
O=C(c1cc(Cc2n[nH]c(=O)c3c2CCCC3)ccc1F)N1CCN(c2ncccn2)CC1,,21.6,2380,2.33,75.8,1030,48,
O=C(c1cc(Cc2n[nH]c(=O)c3c2NCCC3)ccc1F)N1CCN(c2ccccn2)CC1,2900,156,,7.66,,2010,,Activity (B16-F10 [18]): Dose-dependent effect; AUC(0-t) at 8 h [12]: 5950 ng·h/mL; Activity (Mus musculus [19]): 3%; clearance [13]: 34 mL/min/kg; Activity (Mus musculus [20]): 3%; Activity (Mus musculus [21]): 21%; bioavailability [14]: 67%
